ChEMBL document CHEMBL4020842, “Discovery of N1-(4-((7-Cyclopentyl-6-(dimethylcarbamoyl)-7 H-pyrrolo[2,3- d]pyrimidin-2-yl)amino)phenyl)- N8-hydroxyoctanediamide as a Novel Inhibitor Targeting Cyclin-dependent Kinase 4/9 (CDK4/9) and Histone Deacetlyase1 (HDAC1) against Malignant Cancer” (J Med Chem, 2018)
The source made the active and inactive calls. The rule behind the calls is not given here.

Assays:
[1] = system: Hep 3B2; assay: Cytotoxicity against human Hep3B cells assessed as reduction in cell viability after 72 hrs by CCK8 assay
[2] = system: HepG2; assay: Cell cycle arrest in human HepG2 cells assessed as accumulation at G0/G1 phase after 24 hrs by propidium iodide staining based flow cytometry; type: functional
Method in brief: (§1)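 Cells were exposed for 24 h to a range of concentrations (625 nM, 2.5 and 10 µM), with DMSO vehicle as control. They were then stained with propidium iodide and analysed by flow cytometry to obtain the percentages of cells in G0/G1, S and G2 phases.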

[3] = system: NCI-H1299; assay: Cytotoxicity against human NCI-H1299 cells assessed as reduction in cell viability after 72 hrs by CCK8 assay; type: functional, cell-based; conditions: NCI-H1299, 72 h
[4] = system: NCI-H460; assay: Cytotoxicity against human NCI-H460 cells assessed as reduction in cell viability after 72 hrs by CCK8 assay; type: functional, cell-based; conditions: NCI-H460, 72 h
[5] = system: MDA-MB-468; assay: Cytotoxicity against human MDA-MB-468 cells assessed as reduction in cell viability after 72 hrs by CCK8 assay; type: functional, cell-based; conditions: MDA-MB-468, 72 h
[6] = system: NCI-H460; assay: Cell cycle arrest in human NCI-H460 cells assessed as accumulation at G0/G1 phase after 24 hrs by propidium iodide staining based flow cytometry; type: functional; method in brief: as §1
[7] = system: MDA-MB-231; assay: Cell cycle arrest in human MDA-MB-231 cells assessed as accumulation at G0/G1 phase after 24 hrs by propidium iodide staining based flow cytometry; type: functional; method in brief: as §1
[8] = system: T47D; assay: Cytotoxicity against human T47D cells assessed as reduction in cell viability after 72 hrs by CCK8 assay; type: functional, cell-based
[9] = system: 4T1; assay: Cytotoxicity against mouse 4T1 cells assessed as reduction in cell viability after 72 hrs by CCK8 assay; type: functional, cell-based; conditions: 4T1, 72 h
[10] = system: Hep 3B2; assay: Cell cycle arrest in human Hep3B cells assessed as accumulation at G0/G1 phase after 24 hrs by propidium iodide staining based flow cytometry; type: functional; method in brief: as §1
[11] = system: HepG2; assay: Cytotoxicity against human HepG2 cells assessed as reduction in cell viability after 72 hrs by CCK8 assay; type: functional, cell-based; conditions: HepG2, 72 h
[12] = system: 4T1; assay: Antitumor activity against mouse Fluc-labeled 4T1 cells implanted in Balb/c mouse assessed as tumor growth inhibition at 130 mg/kg, po administered daily via gavage for 18 days by bioluminescence assay relative to control; type: functional; conditions: 4T1, po, 432 h, read-out: TGI
[13] = system: 4T1; assay: Antitumor activity against mouse Fluc-labeled 4T1 cells implanted in Balb/c mouse assessed as reduction in tumor weight at 130 mg/kg, ip administered daily for 18 days measured after 8 to 25 days; type: functional, organism-based
Method in brief: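 Luciferase (Fluc) reporter introduced into 4T1 cells by lentiviral transduction. Cells implanted orthotopically into mammary fat pads of female BALB/c mice aged 6–8 weeks. Once tumours averaged 100 mm3, dosing was daily by IP injection. Bioluminescence imaging was done at days 8 and 25 to reflect viable tumour cell number. Tumour weight was recorded at study end.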

[14] = system: A549; assay: Cytotoxicity against human A549 cells assessed as reduction in cell viability after 72 hrs by CCK8 assay; type: functional, cell-based; conditions: A549, 72 h
[15] = system: MDA-MB-231; assay: Cytotoxicity against human MDA-MB-231 cells assessed as reduction in cell viability after 72 hrs by CCK8 assay; type: functional, cell-based; conditions: MDA-MB-231, 72 h
[16] = system: A549; assay: Cell cycle arrest in human A549 cells assessed as accumulation at G0/G1 phase after 24 hrs by propidium iodide staining based flow cytometry; type: functional; method in brief: as §1
[17] = system: T47D; assay: Cell cycle arrest in human T47D cells assessed as accumulation at G0/G1 phase after 24 hrs by propidium iodide staining based flow cytometry; type: functional; method in brief: as §1
[18] = system: 4T1; assay: Antitumor activity against mouse Fluc-labeled 4T1 cells implanted in Balb/c mouse assessed as tumor growth inhibition at 130 mg/kg, ip administered daily for 18 days measured after 8 to 25 days by bioluminescence assay relative to control; type: functional; conditions: 4T1, ip, read-out: TGI

CN(C)C(=O)c1cc2cnc(Nc3ccc(N4CCNCC4)cn3)nc2n1C1CCCC1 [RIBOCICLIB]
IC50 [1]: > 10 µM | Activity [2]: Active | IC50 [3]: 5.46 µM | IC50 [4]: > 10 µM | IC50 [5]: > 10 µM | Activity [6]: Active | Activity [7]: Active | IC50 [8]: 6.23 µM | IC50 [9]: > 10 µM | Activity [10]: Active | IC50 [11]: > 10 µM | inhibition in vivo at 130 mg/kg [12]: 38.9% | Activity [13]: Active | IC50 [14]: > 10 µM | IC50 [15]: > 10 µM | Activity [16]: Active | Activity [17]: Active | inhibition in vivo at 130 mg/kg [18]: 68.5%
